The record followed here is PubChem BioAssay.

The source made the active and inactive calls.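 How the source made its calls, unless noted: active means NADPH fluorescence slope more negative than the mean of all samples by about 3 SD, 99.7% confidence; inactive means the rest.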

A short description of assay [1]: inhibitors of TNFa-induced NFkB p65 translocation, primary screen, imaging, HUVEC, MLSMR starter and 10KST1 sets (AID 438;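 active means inhibition above 20% together with a positive visual image hit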;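 further: compound added about 3h40 before a 20 min TNFalpha stimulation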;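 on inhibition: signal is the nuclear over cytoplasmic p65 intensity ratio per well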). The following applies: HUVEC TNFa-induced p65 nuclear translocation; cell count: measured here: nuclei count (cytotoxicity indicator), at 2.08 µM; inhibition: at 2 µM, stronger effect = higher value, 0% TNFa-plus-vehicle, 100% no-TNFa wells.
A short description of assay [2]: inhibitors of mutant huntingtin aggregation, primary screen, imaging, exon1htt(103Q)mCFP cells, high-content imaging (AID 483;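 active means visual image review flags a hit and inhibition of aggregation exceeds 20%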;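 further: compound exposure lasted 3 days before fixation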;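 on nuclei count: percent of the per-plate median nuclei count of sample wells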). The following applies: exon1htt(103Q)mCFP cell line, aggregate imaging, at 2 µM; inhibition of aggregation: stronger effect = higher value; nuclei count: measured here: cell count, toxicity.
Assay [3] can be described thus: inhibitors of E-selectin induction by TNFa, primary screen, imaging, HUVEC, immunofluorescence, MLSMR starter and 10KST1 sets (AID 487;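 active means visually confirmed hit in the image check and inhibition above 20%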;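 on inhibition: signal is fraction of cell area covered by stained E-selectin grains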;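 on nuclei count: 100% = median nuclei count of all wells on the same plate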). To be noted: HUVEC TNFalpha-induced E-selectin immunofluorescence imaging, at 2 µM; inhibition: stronger effect = higher value; nuclei count: measured here: cell number, toxicity.
In assay [4] the target is Voltage-gated potassium channel subunit beta-2 (Rattus norvegicus) (UniProt P62483). As to the kind of experiment: KvBeta enzyme negative modulators, primary screen, biochemical, NADPH fluorescence (AID 622;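 active means fluorescence slope higher than the sample average by over 3 SD, cut at about -0.22 in these data, passing the limit was not always enough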;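 further: slope of raw intensity against log time taken from 70 to 1610 s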). To be noted: recombinant KvBeta, 4-cyanobenzaldehyde reduction, at 10 µM, stronger effect = higher value.
Assay [5] shares this target. As to the kind of experiment: KvBeta positive modulators, primary screen, biochemical, NADPH fluorescence (AID 623).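 Further: fluorescence intensity change per second fitted from 20 to 320 s.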 The following applies: Recombinant KvBeta, NADPH fluorescence decrease slope, 10 min; at 10 µM; stronger effect = lower value.
Assay [6] concerns the target Muscarinic acetylcholine receptor M4 (Homo sapiens) (UniProt P08173). In words: compounds altering M4/GIRK thallium flux, either direction, primary screen, M4 allosteric agonist project, cell-based, HEK293 M4/GIRK, BTC-AM (AID 625;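 active means fluorescence slope after compound addition differing from the mean of all tested samples at 99.7% confidence, mostly higher but some lower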;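 further: thallium influx through GIRK channels coupled to M4 in HEK293 cells with BTC-AM dye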). The following applies: at 10 µM, actives lie on both sides. In outline: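 System: HEK293 cells with M4 receptor and GIRK channels | Incubation: Cells overnight at 37 °C, BTC-AM loading 1 h, reads 2 min total | Technique: Kinetic BTC-AM fluorescence sampled at 1 Hz, 10 s pre-addition baseline | Measure: Post-addition slope, 15–24 s, of baseline-normalized fluorescence | Control set: Carbachol positive, DMSO negative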

A short description of assay [7]: inhibitors of Sendai virus-induced IRF3 signaling, primary screen, TLR/RLR signaling modifier project, cell-based, Sendai virus stimulus, luciferase, 10K MLSCN set (AID 602276;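 active means inhibition at or above 50% at 10 µM; inactive means inhibition below 50%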;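 further: firefly luciferase from ISG56 promoter only with Renilla not read in this screen; 0% = Sendai virus plus DMSO and 100% = medium plus DMSO without virus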). To be noted: HEK293 RL24 IRF3 luciferase reporter, at 10 µM, stronger effect = higher value.
Assay [8] in a line: inhibitors of poly I:C-induced TLR3 signaling, primary screen, cell-based, poly I:C stimulus, luciferase, 10K MLSCN set (AID 602277;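 active means inhibition of the reporter signal at or above 50%; inactive means inhibition below 50%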). To be noted: HEK293-TLR3 RL24 IRF3 luciferase reporter, at 10 µM, stronger effect = higher value.

Chain of Voltage-gated potassium channel subunit beta-2 (Rattus norvegicus) (P62483 whole entry, looked up): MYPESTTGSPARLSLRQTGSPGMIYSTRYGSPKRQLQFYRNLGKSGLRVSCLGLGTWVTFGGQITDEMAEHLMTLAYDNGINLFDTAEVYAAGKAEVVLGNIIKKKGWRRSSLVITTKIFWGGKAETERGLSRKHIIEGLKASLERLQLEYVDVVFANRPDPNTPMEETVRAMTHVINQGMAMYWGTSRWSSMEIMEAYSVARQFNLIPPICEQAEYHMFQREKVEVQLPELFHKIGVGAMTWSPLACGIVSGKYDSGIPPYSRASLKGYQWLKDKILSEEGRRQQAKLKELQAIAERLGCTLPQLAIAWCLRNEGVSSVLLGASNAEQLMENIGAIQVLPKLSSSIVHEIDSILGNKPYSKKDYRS
Chain of Muscarinic acetylcholine receptor M4 (Homo sapiens) (P08173 whole entry, looked up): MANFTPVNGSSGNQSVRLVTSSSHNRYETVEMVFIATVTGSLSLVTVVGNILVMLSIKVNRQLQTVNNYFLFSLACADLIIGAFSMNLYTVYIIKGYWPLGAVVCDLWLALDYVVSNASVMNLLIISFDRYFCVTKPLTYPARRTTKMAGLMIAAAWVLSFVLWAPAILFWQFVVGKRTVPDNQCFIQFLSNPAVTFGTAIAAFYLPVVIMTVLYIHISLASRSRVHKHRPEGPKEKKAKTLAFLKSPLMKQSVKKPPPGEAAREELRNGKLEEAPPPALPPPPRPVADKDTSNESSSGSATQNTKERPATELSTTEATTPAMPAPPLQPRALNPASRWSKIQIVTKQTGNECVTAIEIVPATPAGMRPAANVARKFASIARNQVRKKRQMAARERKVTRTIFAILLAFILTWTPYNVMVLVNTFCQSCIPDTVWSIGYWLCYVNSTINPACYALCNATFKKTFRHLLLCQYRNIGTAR

With `Cc1ccc(/C(O)=C2\C(=O)C(=O)N(CCCN(C)C)C2c2ccccn2)cc1` (stereo not drawn), the cell count in assay [1] is 536. Moreover, the inhibition in assay [1] was 0.9% (inactive); in assay [3] it was -53.4% (inactive); in assay [7], 16.3% (inactive); in assay [8], 8.71% (inactive). Besides, the inhibition of aggregation in assay [2] was -3.7% (inactive). Also, the nuclei count amounted to 98.9% in assay [2] and 132% in assay [3]. Moreover, the fluorescence slope is -0.514 (inactive) in assay [4] and 0.00375 (inactive) in assay [6]. Further, the NADPH fluorescence slope in assay [5] is -0.000162 (inactive).
In the case of `N#CCSc1nc(-c2ccccc2)cs1`, in assay [1], the cell count worked out at 371. For the same compound, the inhibition in assay [1] is 5% (inactive); in assay [3], -25.1% (inactive); in assay [7], -34.5% (inactive); in assay [8] it was -75.5% (inactive). For the same compound, in assay [2], the inhibition of aggregation was 1.3% (inactive). In addition, the nuclei count in assay [2] amounted to 103%; in assay [3], 109%. For the same compound, the fluorescence slope was -0.566 (inactive) in assay [4] and 0.0051 (inactive) in assay [6]. The NADPH fluorescence slope in assay [5] is -1.8e-05 (inactive).
As to `CCOc1ccccc1NC(=O)N1C2CCCC1CC(NC(=O)C1CC1)C2` (stereo not drawn), the cell count in assay [1] came to 417. Moreover, the inhibition in assay [1] is -3.2% (inactive); in assay [3] it was -75.6% (inactive); in assay [7] it was 17.1% (inactive); in assay [8], 23.8% (inactive). Moreover, the inhibition of aggregation in assay [2] was 6.6% (inactive). Also, the nuclei count in assay [2] came to 110%; in assay [3], 97.6%. The fluorescence slope was -0.515 (inactive) in assay [4] and 0.00474 (inactive) in assay [6]. In addition, in assay [5], the NADPH fluorescence slope is 4.4e-06 (inactive).
Turning to `Cc1c(C(=O)O)sc2ncn(C)c(=O)c12`, in assay [1], the cell count worked out at 745. Further, the inhibition in assay [1] is 2.8% (inactive); in assay [3], 21% (inactive); in assay [7], 2.12% (inactive); in assay [8] it was -1.59% (inactive). Also, the inhibition of aggregation in assay [2] is -9% (inactive). For the same compound, the nuclei count in assay [2] amounted to 116%; in assay [3], 106%. The results for the fluorescence slope in assay [4] and in assay [6] were -0.553 (inactive) and 0.00525 (inactive), respectively. Moreover, the NADPH fluorescence slope in assay [5] was -2.2e-05 (inactive).
`Cc1ccc(C)c(N2C(=O)CN=C2Nc2ccccc2Cl)c1`: in assay [1], the cell count turned out to be 441. Besides, the inhibition is 14.6% (inactive) in assay [1], 18.2% (inactive) in assay [3], 13% (inactive) in assay [7] and 24.3% (inactive) in assay [8]. Besides, the inhibition of aggregation in assay [2] was 0.8% (inactive). The nuclei count stood at 96.7% in assay [2] and 113% in assay [3]. The fluorescence slope in assay [4] is -0.577 (inactive); in assay [6], 0.00593 (inactive). In addition, the NADPH fluorescence slope in assay [5] is -4.1e-05 (inactive).
On to `CC(=O)Nc1ccc(NC(=O)c2ccccc2N(C)S(C)(=O)=O)cc1`, for which the cell count in assay [1] amounted to 408. The inhibition in assay [1] is 0.5% (inactive); in assay [3], -46.3% (inactive); in assay [7], 11.7% (inactive); in assay [8] it was 10.8% (inactive). Moreover, the inhibition of aggregation in assay [2] was -2.3% (inactive). Also, the nuclei count in assay [2] was 111%; in assay [3], 94.4%. In addition, the fluorescence slope in assay [4] is -0.462 (inactive); in assay [6], 0.00563 (inactive). Moreover, in assay [5], the NADPH fluorescence slope was -5.4e-05 (inactive).
As for `COCCN1C(=O)c2oc3c(C)cc(C)cc3c(=O)c2C1c1cccc(O)c1` (stereo not drawn), the cell count in assay [1] stood at 561. Besides, the inhibition was -25% (inactive) in assay [1], -66% (inactive) in assay [3], 8.51% (inactive) in assay [7] and -1.3% (inactive) in assay [8]. Also, in assay [2], the inhibition of aggregation is 6.4% (inactive). In addition, the nuclei count in assay [2] stood at 95.1%; in assay [3], 120%. Further, the results for the fluorescence slope in assay [4] and in assay [6] were -0.545 (inactive) and 0.00558 (inactive), respectively. Moreover, the NADPH fluorescence slope in assay [5] is -5.1e-05 (inactive).
With `CCS(=O)(=O)N1CCC(C(=O)N2CCOCC2)CC1`, the cell count in assay [1] was determined as 647. For the same compound, the inhibition was -7.3% (inactive) in assay [1], 27.5% (inactive) in assay [3], 12.1% (inactive) in assay [7] and 15.7% (inactive) in assay [8]. Moreover, in assay [2], the inhibition of aggregation is -7% (inactive). In addition, the results for the nuclei count in assay [2] and in assay [3] were 95.7% and 94.4%, respectively. Moreover, the fluorescence slope was -0.574 (inactive) in assay [4] and 0.00531 (inactive) in assay [6]. Moreover, the NADPH fluorescence slope in assay [5] was -2.5e-05 (inactive).
For `CSc1ccccc1NC(=O)c1noc2c1CCC2`, in assay [1], the cell count is 416. Also, the inhibition in assay [1] is 2.6% (inactive); in assay [3], -55.8% (inactive); in assay [7], -12.4% (inactive); in assay [8], -50.3% (inactive). Besides, the inhibition of aggregation in assay [2] was -0.9% (inactive). In addition, the nuclei count was 109% in assay [2] and 120% in assay [3]. For the same compound, the fluorescence slope in assay [4] was -0.593 (inactive); in assay [6] it was 0.00589 (inactive). Moreover, in assay [5], the NADPH fluorescence slope was -8e-06 (inactive).
`Cc1c(C(=O)O)sc2nc3n(c(=O)c12)CCC(C)CC3` (stereo not drawn): in assay [1], the cell count is 621. Further, the inhibition was -10.5% (inactive) in assay [1], -29.1% (inactive) in assay [3], 6.81% (inactive) in assay [7] and 11.1% (inactive) in assay [8]. The inhibition of aggregation in assay [2] was -7.7% (inactive). In addition, the nuclei count amounted to 113% in assay [2] and 110% in assay [3]. In addition, the fluorescence slope was -0.442 (inactive) in assay [4] and 0.00587 (inactive) in assay [6]. Further, the NADPH fluorescence slope in assay [5] is 6.7e-05 (inactive).
In the case of `O=S(=O)(NCc1ccco1)c1cccc2cccnc12`, the cell count in assay [1] turned out to be 336. In addition, the inhibition in assay [1] is 0% (inactive); in assay [3], -65.9% (inactive); in assay [7] it was 13.3% (inactive); in assay [8], 13% (inactive). For the same compound, the inhibition of aggregation in assay [2] was -18.3% (inactive). For the same compound, the nuclei count in assay [2] is 111%; in assay [3], 103%. Further, the figures for the fluorescence slope in assay [4] and in assay [6] were -0.551 (inactive) and 0.00492 (inactive), respectively. Further, the NADPH fluorescence slope in assay [5] is -1.2e-05 (inactive).
For the compound `O=c1cc(CSc2nnc(COc3ccc(Cl)cc3)o2)c2ccccc2[nH]1`, in assay [1], the cell count turned out to be 544. In addition, the inhibition is -6.2% (inactive) in assay [1], -46.6% (inactive) in assay [3], 1.93% (inactive) in assay [7] and -11.9% (inactive) in assay [8]. Further, the inhibition of aggregation in assay [2] was 8% (inactive). For the same compound, the results for the nuclei count in assay [2] and in assay [3] were 98.4% and 153%, respectively. For the same compound, the fluorescence slope is -0.497 (inactive) in assay [4] and 0.00464 (inactive) in assay [6]. In addition, in assay [5], the NADPH fluorescence slope is 7.1e-08 (inactive).
As for `COc1cccc(OC)c1C(=O)Nc1ccc(CN2CCCCC2)cc1`, the cell count in assay [1] is 640. Further, the inhibition is -2.4% (inactive) in assay [1], -32.5% (inactive) in assay [3], 13.4% (inactive) in assay [7] and 23.2% (inactive) in assay [8]. Also, the inhibition of aggregation in assay [2] was -16.7% (inactive). For the same compound, the nuclei count in assay [2] is 71.4%; in assay [3], 98.8%. In addition, the values for the fluorescence slope in assay [4] and in assay [6] were -0.425 (inactive) and 0.00659 (inactive), respectively. For the same compound, in assay [5], the NADPH fluorescence slope was -3.1e-06 (inactive).
